The values below come from ChEMBL document CHEMBL4257457, “N-Heterocyclic borneol derivatives as inhibitors of Marburg virus glycoprotein-mediated VSIV pseudotype entry” (Medchemcomm, 2017).

Where only a bound is given, the exact number is not on record here.

In one series the test system is HEK293. The series can be described thus: Cytotoxicity against HEK293 cells assessed as reduction in cell viability after 48 hrs by MTT assay. It counts as cell-based. As to conditions: human, hek293, 48 h. In a few lines: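 HEK293 target cells were exposed to the compounds and viability was read by MTT assay.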
Background: Tetrazolium dyes change colour on reduction, which living cells bring about.

Series [1] is described as follows: Selectivity ratio of IC50 for Marburg virus envelope glycoprotein-mediated cell entry in rVSIV-deltaG-MarV-GP pseuotype virus infected HEK293 cells to IC50 for Vesicular stomatitis Indiana virus envelope glycoprotein-mediated cell entry in rVSIV-deltaG-G pseudotype virus infected HEK293 cells. In a few lines:
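Specificity coefficient is IC50 for rVSIV-ΔG-MarV-GP divided by IC50 for rVSIV-ΔG-G. Each IC50 came from HEK293 cells infected with that pseudotype (same VSIV capsid, different glycoprotein) with or without compound, at low-toxicity concentrations. Transduced luciferase was measured 24 h post-infection.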

The nature of series [2]: Selectivity index, ratio of CC50 for HEK293 cells to IC50 for Marburg virus envelope glycoprotein-mediated cell entry in rVSIV-deltaG-MarV-GP pseuotype virus infected HEK293 cells. It counts as toxicity. As to conditions: human, read-out: Ratio CC50/IC50. In a few lines: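 Selectivity index is CC50 divided by IC50 against the MARV-GP pseudotype. CC50 came from an MTT assay on HEK293 cells. For IC50, HEK293 cells were infected with rVSIV-ΔG-MarV-GP with or without compound, across a low-toxicity concentration range chosen from CC50. The luciferase signal was read 24 h post-infection.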

For the molecule `CC1(C)[C@H]2CC[C@]1(C)[C@H](OC(=O)CCN1CCOCC1)C2`, in the series on HEK293, the CC50 (commonly the concentration giving 50% cytotoxicity) is 406 µM. Besides, in series [1], the Ratio IC50 was found to be 3. Besides, the selectivity ratio in series [2] was found to be 5.
For `CC1(C)[C@H]2CC[C@]1(C)[C@H](OC(=O)CCN1CCNCC1)C2` the same measures were 207 µM, 10 and 21.
The corresponding values for `CC1(C)[C@H]2CC[C@]1(C)[C@H](O)C2` [(-)-BORNEOL] are above 3000 µM, above 3 and above 14.
For `CCN1CCN(CC(=O)O[C@@H]2C[C@@H]3CC[C@@]2(C)C3(C)C)CC1` the same measures were 859 µM, 15 and 29.
Regarding `CC1(C)[C@H]2CC[C@]1(C)[C@H](OC(=O)CN1CCOCC1)C2`, in the series with HEK293, the half-maximal cytotoxic concentration (CC50) turned out to be 1280 µM. In addition, the Ratio IC50 in series [1] turned out to be 1. The selectivity ratio in series [2] stood at 5.
The corresponding values for `CCN1CCN(CCC(=O)O[C@@H]2C[C@@H]3CC[C@@]2(C)C3(C)C)CC1` are 474 µM, 11 and 47.
For `CC1CCN(CCC(=O)O[C@@H]2C[C@@H]3CC[C@@]2(C)C3(C)C)CC1` the same measures were 215 µM, 34 and 60.
For `CCCCN(CCCC)CC(=O)O[C@@H]1C[C@@H]2CC[C@@]1(C)C2(C)C` the same measures were 73 µM, 2 and 6.
Turning to `CC1(C)[C@H]2CC[C@]1(C)[C@H](OC(=O)CN1CCCCC1)C2`, the CC50 in the series on HEK293 was 321 µM. In series [1], the Ratio IC50 stood at 1. In addition, in series [2], the selectivity ratio worked out at 4.
For `CC1CCN(CC(=O)O[C@@H]2C[C@@H]3CC[C@@]2(C)C3(C)C)CC1`, the CC50 in the series on HEK293 is 240 µM. The Ratio IC50 in series [1] stood at 3. Moreover, the selectivity ratio in series [2] worked out at 9.
For `CN1CCN(CC(=O)O[C@@H]2C[C@@H]3CC[C@@]2(C)C3(C)C)CC1` the same measures were 637 µM, 4 and 14.
The corresponding values for `CN1CCN(CCC(=O)O[C@@H]2C[C@@H]3CC[C@@]2(C)C3(C)C)CC1` are 421 µM, 16 and 20.
With `COc1ccc(CCN(C)CCCC(C#N)(c2ccc(OC)c(OC)c2)C(C)C)cc1OC` (configuration not stated), the CC50 in the series on HEK293 turned out to be 280 µM.
For `CC1(C)[C@H]2CC[C@]1(C)[C@H](OC(=O)CN1CCNCC1)C2`, the 50% cytotoxic concentration (CC50) with HEK293 was found to be 361 µM. Also, the Ratio IC50 in series [1] came out at 3. In series [2], the selectivity ratio was 18.
The corresponding values for `CC1(C)[C@H]2CC[C@]1(C)[C@H](OC(=O)CN1CCCC1)C2` are 480 µM, 5 and 9.
For `CC1(C)[C@H]2CC[C@]1(C)[C@H](OC(=O)CCN1CCCCC1)C2` the same measures were 302 µM, 14 and 35.
For `CCCCN(CCCC)CCC(=O)O[C@@H]1C[C@@H]2CC[C@@]1(C)C2(C)C` the same measures were 86 µM, 8 and 15.
As for `CC1(C)[C@H]2CC[C@]1(C)[C@H](OC(=O)CCN1CCCC1)C2`, the CC50 in the series with HEK293 was 684 µM. In addition, in series [1], the Ratio IC50 came out at 2. For the same molecule, in series [2], the selectivity ratio came out at 59.
